A short description of series [1]: Metabolism of isoflavones by homogenate of germfree mouse small intestine. The class given is in vitro ADME. To be noted: for Aglycone detected after incubation against compound added / Glycoside detected after incubation against compound added: 3 days; for Hydrolysis by homogenate of germfree mouse small intestine (in words): without bacterial activity; for Metabolized by incubation with germfree mouse small intestine (in words): 3 days anaerobically, both pH 5.0 and 7.4. Summed up:
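Upper small intestine from 14-week-old male germfree BALB/cA mice, homogenised anaerobically in 9 volumes BHI broth at pH 7.4 or 5.0. Test compound added from 5 mmol/l DMSO stock. Flavone internal standard added, then 5 extractions with equal-volume butanol, redissolved in 50% ethanol. Reversed-phase ODS HPLC (30 °C, acetonitrile/water/acetic acid gradient) with 260 nm diode-array detection. Values are % detected versus added.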

The subject of another series is human fecal suspension. The experiment in a line: Metabolism of isoflavones by human fecal suspensions. The series is classed as in vitro ADME. To be noted: for 6HG detected after incubation / 6HGDG detected after incubation: substrate 6HGDG; for Daidzein detected after incubation: substrate Daidzein; for Genistein detected after incubation: substrate Genistein; for Glycitein detected after incubation: substrate Glycitein; for Tectorigenin detected after incubation: substrate Tectorigenin.

The structures appear in SMILES notation. Marks after values point to notes of the source that are not given here.

On to `O=c1c(-c2ccc(O)cc2)coc2cc(O[C@@H]3O[C@H](CO)[C@@H](O)[C@H](O)[C@H]3O)c(O[C@@H]3O[C@H](CO)[C@@H](O)[C@H](O)[C@H]3O)c(O)c12` [6HGDG, 6-hydroxygenistein 6,7-di-O-glucoside], for which the “Aglycone detected after incubation against compound added” value (from here on “Aglycone detected after incubation”) in series [1] (pH 5.0) and in series [1] (pH 7.4) was 0.0% in each case. The “Glycoside detected after incubation against compound added” value (“Glycoside detected after incubation” for short) in series [1] (pH 5.0) is 99.4%; in series [1] (pH 7.4), 106.2^a %. Moreover, the “Hydrolysis by homogenate of germfree mouse small intestine (in words)” value in series [1] was “not hydrolyzed”. Also, the “Metabolism by human fecal bacteria (in words)” value in the series on human fecal suspension (incubation for 3 days) is on record as “completely metabolized”; in the series with human fecal suspension (incubation for 3 days, listed as 6-hydroxygenistein 6,7-di-O-glucoside) it was “highly metabolized”. Besides, in the series on human fecal suspension (six out of 10 samples), the “6HGDG metabolized to its aglycone, 6HG” value is 9 to 56%. Further, the “6HG detected after incubation” value in the series with human fecal suspension (Mix, mixture of 10 samples) came out at 0.0%; with human fecal suspension (fecal sample no. 1) it was 55.8%; in the series with human fecal suspension (fecal sample no. 2), 40.8%; in the series with human fecal suspension (fecal sample no. 3) it was 26.6%; with human fecal suspension (fecal sample no. 4), 28.4%; in the series on human fecal suspension (fecal sample no. 5), 18.4%. Also, the “6HG detected after incubation” value in the series with human fecal suspension (fecal sample no. 6) is listed as 8.7%; in the series on human fecal suspension (fecal sample no. 7), 0.0%; in the series on human fecal suspension (fecal sample no. 8), 0.0%; in the series on human fecal suspension (fecal sample no. 9) it was 0.0%; with human fecal suspension (fecal sample no. 10), 0.0%. Moreover, the “6HGDG detected after incubation” value in the series on human fecal suspension (Mix, mixture of 10 samples) is reported as 0.0%; with human fecal suspension (fecal sample no. 1), 0.0^a %; with human fecal suspension (fecal sample no. 2) it was 0.0%; in the series on human fecal suspension (fecal sample no. 3) it was 0.0%; in the series on human fecal suspension (fecal sample no. 4) it was 0.0%; in the series with human fecal suspension (fecal sample no. 5) it was 0.0%. In addition, the “6HGDG detected after incubation” value with human fecal suspension (fecal sample no. 6), with human fecal suspension (fecal sample no. 7), with human fecal suspension (fecal sample no. 8), in the series with human fecal suspension (fecal sample no. 9) and in the series on human fecal suspension (fecal sample no. 10) was 0.0% each time.
As to `O=c1c(-c2ccc(O)cc2)coc2cc(O)ccc12` [Daidzein, daidzein], the “Detected intact after incubation” value in series [1] (aglycone-form substrate) is given as “More than 95%”. In addition, the “Daidzein detected after incubation” value in the series with human fecal suspension (Mix, mixture of 10 samples) stood at 30.1%; with human fecal suspension (fecal sample no. 1) it was 84.5%; in the series on human fecal suspension (fecal sample no. 2), 90.8%; in the series with human fecal suspension (fecal sample no. 3), 60.3%; in the series with human fecal suspension (fecal sample no. 4) it was 96.4%; in the series with human fecal suspension (fecal sample no. 5) it was 8.0%. Moreover, the “Daidzein detected after incubation” value in the series on human fecal suspension (fecal sample no. 6) is on record as 0.0%; in the series on human fecal suspension (fecal sample no. 7), 62.6%; in the series with human fecal suspension (fecal sample no. 8), 13.9%; with human fecal suspension (fecal sample no. 9) it was 81.4%; with human fecal suspension (fecal sample no. 10) it was 8.4%.
Take `O=c1c(-c2ccc(O)cc2)coc2cc(O)cc(O)c12` [Genistein]: the “Detected intact after incubation” value in series [1] (aglycone-form substrate) is reported as “More than 95%”. Moreover, the “Detected as intact substrate” value in the series on human fecal suspension (1 sample) worked out at 70%. Moreover, the Substrate metabolized in the series with human fecal suspension (1 sample, incubation for 3 days) is on record as 94%. In the series with human fecal suspension (2 samples), the Found intact result was “more than 90%”. Further, the “Metabolites detected, including 6HG and equol (in words)” value with human fecal suspension (any incubates) is listed as “No metabolites”. Moreover, in the series on human fecal suspension (mixed human feces), the “Substrate metabolized (in words)” value is reported as “completely”. For the same compound, the “Genistein detected after incubation” value was 0.0% in the series on human fecal suspension (Mix, mixture of 10 samples); 70.9% in the series with human fecal suspension (fecal sample no. 1); 91.2% in the series with human fecal suspension (fecal sample no. 2); 99.0% in the series with human fecal suspension (fecal sample no. 3); 5.9% in the series with human fecal suspension (fecal sample no. 4); 0.0% with human fecal suspension (fecal sample no. 5). Moreover, the “Genistein detected after incubation” value in the series with human fecal suspension (fecal sample no. 6), in the series on human fecal suspension (fecal sample no. 7), in the series on human fecal suspension (fecal sample no. 8), with human fecal suspension (fecal sample no. 9) and with human fecal suspension (fecal sample no. 10) was 0.0% in each case.
With `O=c1c(-c2ccc(O)cc2)coc2cc(O[C@@H]3O[C@H](CO)[C@@H](O)[C@H](O)[C@H]3O)cc(O)c12` [Genistin], the “Metabolized by incubation with germfree mouse small intestine (in words)” value in series [1] is reported as “completely metabolized”. The “Glycoside detected after incubation” value in series [1] (pH 5.0) and in series [1] (pH 7.4) was 0.0% each time. The “Hydrolysis by homogenate of germfree mouse small intestine (in words)” value in series [1] is “highly hydrolyzed”.
Regarding `COc1cc2c(=O)c(-c3ccc(O)cc3)coc2cc1O` [Glycitein, glycitein], in series [1] (aglycone-form substrate), the “Substrate added that was resolved (in words)” value is recorded as “about a half”. Also, the Substrate metabolized result with human fecal suspension (all fecal samples including the mixed sample) is listed as “At least 75%”. The “Glycitein detected after incubation” value is given as 8.0% in the series with human fecal suspension (Mix, mixture of 10 samples); 24.6^a % with human fecal suspension (fecal sample no. 1); 17.5% with human fecal suspension (fecal sample no. 2); 2.7% with human fecal suspension (fecal sample no. 3); 10.7% in the series with human fecal suspension (fecal sample no. 4); 7.1% in the series on human fecal suspension (fecal sample no. 5). Besides, the “Glycitein detected after incubation” value in the series with human fecal suspension (fecal sample no. 6) amounted to 0.0%; with human fecal suspension (fecal sample no. 7), 12.2%; in the series with human fecal suspension (fecal sample no. 8) it was 3.2%; in the series with human fecal suspension (fecal sample no. 9) it was 0.0%; in the series with human fecal suspension (fecal sample no. 10) it was 5.6%.
In the case of `COc1cc2c(=O)c(-c3ccc(O)cc3)coc2cc1O[C@@H]1O[C@H](CO)[C@@H](O)[C@H](O)[C@H]1O` [Glycitin, glycitin], in series [1], the “Glycitin metabolized detected as glycitein” value is given as “about 65%”, the “Metabolized by incubation with germfree mouse small intestine (in words)” value was “completely metabolized” and the “Hydrolysis by homogenate of germfree mouse small intestine (in words)” value is given as “highly hydrolyzed”. Further, in series [1] (pH 5.0), the “Aglycone detected after incubation” value worked out at 65.5% and the “Glycoside detected after incubation” value is 0.0%. Moreover, in series [1] (pH 7.4), the “Aglycone detected after incubation” value is given as 62.1% and the “Glycoside detected after incubation” value is listed as 0.0%.
On to `COc1c(O[C@@H]2O[C@H](CO[C@@H]3OC[C@@H](O)[C@H](O)[C@H]3O)[C@@H](O)[C@H](O)[C@H]2O)cc2occ(-c3ccc(O)cc3)c(=O)c2c1O` [TGXG, Tectorigenin 7-O-xylosylglucoside], for which, in series [1] (pH 5.0), the Substrate metabolized result is “More than 95%”, the “Aglycone detected after incubation” value was 97.1% and the “Glycoside detected after incubation” value was determined as 4.9%. Further, in series [1] (pH 7.4), the Substrate metabolized was determined as 40%, the “Aglycone detected after incubation” value is recorded as 43.7% and the “Glycoside detected after incubation” value was 60.7%. For the same compound, the “Hydrolysis by homogenate of germfree mouse small intestine (in words)” value in series [1] is “highly hydrolyzed”.
Take `COc1c(O[C@@H]2O[C@H](CO)[C@@H](O)[C@H](O)[C@H]2O)cc2occ(-c3ccc(O)cc3)c(=O)c2c1O` [Tectoridin, tectoridin]: in series [1], the “Metabolized by incubation with germfree mouse small intestine (in words)” value is “completely metabolized” and the “Hydrolysis by homogenate of germfree mouse small intestine (in words)” value is on record as “highly hydrolyzed”. Besides, the “Glycoside detected after incubation” value in series [1] (pH 5.0) was determined as 0.0%. In addition, in series [1] (pH 7.4), the “Glycoside detected after incubation” value was determined as 0.0%.
Turning to `COc1c(O)cc2occ(-c3ccc(O)cc3)c(=O)c2c1O` [Tectorigenin, tectorigenin], in series [1] (aglycone-form substrate), the “Detected intact after incubation” value is reported as “More than 95%”. Moreover, the “Substrate metabolized (in words)” value in the series on human fecal suspension (1 fecal sample) is reported as “about half”; in the series with human fecal suspension (8 of 10 fecal samples), “metabolized completely”; in the series on human fecal suspension (mixed human feces), “completely”. Moreover, in the series with human fecal suspension (mixed human feces), the “Metabolite detected (in words)” value is recorded as “no metabolite was detected”. Besides, the “Tectorigenin detected after incubation” value in the series with human fecal suspension (Mix, mixture of 10 samples) is recorded as 0.0%; in the series on human fecal suspension (fecal sample no. 1), 53.5%; with human fecal suspension (fecal sample no. 2) it was 2.6%; in the series with human fecal suspension (fecal sample no. 3) it was 0.0%; in the series on human fecal suspension (fecal sample no. 4), 0.0%; in the series with human fecal suspension (fecal sample no. 5), 0.0%. Also, the “Tectorigenin detected after incubation” value in the series on human fecal suspension (fecal sample no. 6), in the series on human fecal suspension (fecal sample no. 7), in the series on human fecal suspension (fecal sample no. 8), in the series with human fecal suspension (fecal sample no. 9) and in the series with human fecal suspension (fecal sample no. 10) was 0.0% each time.

Values taken from PMC4103641 (Bioscience and Microflora, 2011).
